ChEMBL document CHEMBL1149410, “Discovery of a potent phenolic N1-benzylidene-pyridinecarboxamidrazone selective against Gram-positive bacteria” (Bioorg Med Chem Lett, 2006)
Converted amounts (≈) assume the structure as drawn. The source made the active and inactive calls. No cut-off for these calls is given here.

Tests used:
Enterococcus faecalis [1] = test: Antibacterial activity against Enterococcus faecalis isolate 2; type: functional
Method in brief: (§1)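 Agar dilution MIC on Mueller–Hinton agar. Bacteria were spotted with a multipoint inoculator and plates incubated at 37 °C for 18 h. MIC was taken as the lowest concentration inhibiting growth. The panels covered clinical MRSA isolates, methicillin-sensitive S. aureus, enterococci, Gram-negative bacteria and vancomycin-resistant enterococci.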

Enterococcus faecalis [2] = test: Antibacterial activity against Enterococcus faecalis isolate 3; type: functional; method in brief: as §1
[3] = tested on: Mycolicibacterium fortuitum; test: Antibacterial activity against Mycobacterium fortuitum; type: functional, organism-based
Method in brief: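 The Mycobacterium fortuitum reference strain NCTC 10394 was screened for a zone of inhibition on Columbia agar supplemented with horse blood. Compounds were also screened at a single concentration in Middlebrook 7H9 broth with glycerol and ADC enrichment. The MIC was determined in broth when a zone or single-concentration activity was seen.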

Pseudomonas aeruginosa = test: Antibacterial activity against Pseudomonas aeruginosa NCTC 6749; type: functional; method in brief: as §1
Enterococcus faecalis [4] = test: Antibacterial activity against Enterococcus faecalis isolate 5; type: functional
Method in brief: (§2)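 Agar dilution MIC on Mueller–Hinton agar, with a multipoint inoculator spotting the organisms. The MIC was the lowest concentration that inhibited growth after 18 h at 37 °C.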

[5] = tested on: Staphylococcus haemolyticus; test: Antibacterial activity against clinical isolate of Staphylococcus haemolyticus; type: functional; method in brief: as §2
Enterococcus [6] = test: Antibacterial activity against vancomycin-resistant Enterococcus 3102095; type: functional; method in brief: as §1
[7] = tested on: Stenotrophomonas maltophilia; test: Antibacterial activity against Stenotrophomonas maltophilia NCTC 10257; type: functional; method in brief: as §1
Enterococcus faecium [8] = test: Antibacterial activity against Enterococcus faecium NCTC 7171; type: functional; method in brief: as §2
Staphylococcus aureus [9] = test: Antibacterial activity against methicillin-sensitive Staphylococcus aureus Cowan 1; type: functional; method in brief: as §1
Staphylococcus aureus [10] = test: Antibacterial activity against methicillin-sensitive Staphylococcus aureus NCTC 6571; type: functional; method in brief: as §1
Enterococcus [11] = test: Antibacterial activity against vancomycin-resistant Enterococcus 3005353; type: functional; method in brief: as §1
Enterococcus faecalis [12] = test: Antibacterial activity against Enterococcus faecalis isolate 4; type: functional; method in brief: as §2
PBMC [13] = test: Toxicity towards human mononuclear leucocytes at 0.5 mM; type: cell-based; conditions: 500 µM
Method in brief: (§3)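 Human mononuclear leucocytes were exposed to compound for 1 h, then held in compound-free medium for 18 h. Cell death was scored by trypan blue exclusion and reported as % leucocyte death. The test concentration was 1 mM, or 0.5 mM where solubility limited it.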

Enterococcus [14] = test: Antibacterial activity against vancomycin-resistant Enterococcus 3005323; type: functional; method in brief: as §1
Enterococcus faecalis [15] = test: Antibacterial activity against Enterococcus faecalis isolate 1; type: functional; method in brief: as §2
Klebsiella pneumoniae = test: Antibacterial activity against Klebsiella pneumoniae 327; type: functional; method in brief: as §1
Enterococcus [16] = test: Antibacterial activity against vancomycin-resistant Enterococcus 3001562; type: functional; method in brief: as §1
Enterobacter cloacae = test: Antibacterial activity against Enterobacter cloacae NCTC 11582; type: functional; method in brief: as §1
Enterococcus [17] = test: Antibacterial activity against vancomycin-resistant Enterococcus 3002066; type: functional; method in brief: as §1
[18] = tested on: Bordetella bronchiseptica; test: Antibacterial activity against Bordetella bronchiseptica NCTC 8344; type: functional; method in brief: as §1
Enterococcus faecium [19] = test: Antibacterial activity against Enterococcus faecium ACTCC 10541; type: functional; method in brief: as §2
Enterococcus [20] = test: Antibacterial activity against vancomycin-resistant Enterococcus 3002043; type: functional; method in brief: as §1
Staphylococcus aureus [21] = test: Antibacterial activity against 10 clinical isolate methicillin-resistant strains of Staphylococcus aureus; type: functional; method in brief: as §1
[22] = tested on: Mycobacterium tuberculosis; test: Antibacterial activity against Mycobacterium tuberculosis H37Rv; type: functional
Method in brief: (§4)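 Inhibition of M. tuberculosis H37Rv (ATCC 27294) growth was tested in BACTEC 12B medium. Percent inhibition was recorded at a fixed concentration, and MIC was also determined.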

Escherichia coli [23] = test: Antibacterial activity against Escherichia coli W3110 R+; type: functional; method in brief: as §1
Enterococcus [24] = test: Antibacterial activity against vancomycin-resistant Enterococcus 3005426; type: functional; method in brief: as §1
Enterococcus faecalis [25] = test: Antibacterial activity against Enterococcus faecalis NCTC 5957; type: functional; method in brief: as §2
Escherichia coli [26] = test: Antibacterial activity against Escherichia coli W3110 R-; type: functional; method in brief: as §1
[27] = tested on: Mycobacterium tuberculosis; test: Antibacterial activity against Mycobacterium tuberculosis H37Rv at 6.25 ug/ml; type: functional; method in brief: as §4
Staphylococcus aureus [28] = test: Antibacterial activity against methicillin-sensitive Staphylococcus aureus NCTC 10788; type: functional; method in brief: as §1
Serratia marcescens = test: Antibacterial activity against Serratia marcescens 4444; type: functional; method in brief: as §1
PBMC [29] = test: Toxicity towards human mononuclear leucocytes at 1 mM; type: cell-based; conditions: 1000 µM; method in brief: as §3

Compound: CC(C)(C)c1cc(/C=N/N=C(\N)c2ccncc2)c(O)c(C(C)(C)C)c1
- MIC (Enterococcus faecalis [1]): 2 µg/mL (≈ 5.67 µM)
- MIC (Enterococcus faecalis [2]): 4 µg/mL (≈ 11.3 µM)
- Activity [3]: inactive
- MIC (Pseudomonas aeruginosa): inactive
- MIC (Enterococcus faecalis [4]): 2 µg/mL (≈ 5.67 µM)
- MIC [5]: 2 µg/mL (≈ 5.67 µM)
- MIC (Enterococcus [6]): 2 µg/mL (≈ 5.67 µM)
- MIC [7]: inactive
- MIC (Enterococcus faecium [8]): 2 µg/mL (≈ 5.67 µM)
- MIC (Staphylococcus aureus [9]): 2 µg/mL (≈ 5.67 µM)
- MIC (Staphylococcus aureus [10]): 2 µg/mL (≈ 5.67 µM)
- MIC (Enterococcus [11]): 2 µg/mL (≈ 5.67 µM)
- MIC (Enterococcus faecalis [12]): 2 µg/mL (≈ 5.67 µM)
- Activity (PBMC [13]): 100%
- MIC (Enterococcus [14]): 2 µg/mL (≈ 5.67 µM)
- MIC (Enterococcus faecalis [15]): 2 µg/mL (≈ 5.67 µM)
- MIC (Klebsiella pneumoniae): inactive
- MIC (Enterococcus [16]): 2 µg/mL (≈ 5.67 µM)
- MIC (Enterobacter cloacae): inactive
- MIC (Enterococcus [17]): 2 µg/mL (≈ 5.67 µM)
- MIC [18]: inactive
- MIC (Enterococcus faecium [19]): 2 µg/mL (≈ 5.67 µM)
- MIC (Enterococcus [20]): 2 µg/mL (≈ 5.67 µM)
- MIC (Staphylococcus aureus [21]): 2 µg/mL (≈ 5.67 µM)
- MIC [22]: 6.25 µg/mL (≈ 17.7 µM)
- MIC (Escherichia coli [23]): inactive
- MIC (Enterococcus [24]): 2 µg/mL (≈ 5.67 µM)
- MIC (Enterococcus faecalis [25]): 2 µg/mL (≈ 5.67 µM)
- MIC (Escherichia coli [26]): inactive
- inhibition at 6.25 µg/mL [27]: 100%
- MIC (Staphylococcus aureus [28]): 2 µg/mL (≈ 5.67 µM)
- MIC (Serratia marcescens): inactive

Compound: N/N=C(/N)c1ccncc1
- Activity (PBMC [29]): 13.8%

Compound: N/C(=N\N=C\c1cc([N+](=O)[O-])cc(Br)c1O)c1ccncc1
- MIC (Staphylococcus aureus [21]): inactive

Compound: N/C(=N\N=C\c1ccc(O)c(O)c1O)c1ccncc1
- Activity [3]: inactive
- MIC (Staphylococcus aureus [21]): 30 µg/mL (≈ 110 µM)

Compound: COc1cc([N+](=O)[O-])cc(/C=N/N=C(\N)c2ccncc2)c1O
- Activity [3]: inactive
- MIC (Staphylococcus aureus [21]): inactive

Compound: CC(C)(C)c1cc(/C=N/N=C(\N)c2cccnc2)c(O)c(C(C)(C)C)c1
- Activity [3]: inactive
- MIC (Staphylococcus aureus [21]): inactive

Compound: N/C(=N\N=C\c1ccccc1O)c1ccncc1
- Activity (PBMC [29]): 11.7%
- MIC (Staphylococcus aureus [21]): inactive

Compound: N/C(=N\N=C\c1cccc(O)c1O)c1ccncc1
- Activity [3]: inactive
- MIC (Staphylococcus aureus [21]): inactive

Compound: CC(C)(C)c1cc(/C=N/N=C(\N)c2ccccn2)c(O)c(C(C)(C)C)c1
- Activity [3]: inactive
- MIC (Staphylococcus aureus [21]): inactive

Compound: N/C(=N\N=C\c1cc(O)c(O)cc1O)c1ccncc1
- Activity [3]: inactive
- MIC (Staphylococcus aureus [21]): 20 µg/mL (≈ 73.5 µM)

Compound: COc1cccc(/C=N/N=C(\N)c2ccncc2)c1O
- Activity [3]: inactive
- MIC (Staphylococcus aureus [21]): inactive

Compound: NNC(=O)c1ccncc1 [ISONIAZID]
- Activity (PBMC [29]): 12.4%

Compound: CC(=O)Oc1c(/C=N/N=C(\N)c2ccncc2)cc(C(C)(C)C)cc1C(C)(C)C
- Activity [3]: inactive
- MIC (Staphylococcus aureus [21]): 4 µg/mL (≈ 10.1 µM)
